Test results from paper PMC4503343 (Molecular pharmacology, 2013).
Like-named read-outs stand apart in the source and are kept apart here.

How the values were obtained:
[1] = target: human P-gp Q773R/Y950F/Y953F (Homo sapiens, UniProt P08183, Q773R/Y950F/Y953F); experiment: Continuous monitoring of rh123 zero trans efflux, Q773R/Y950F/Y953F mutant; assay type: cell-based; details: expressed at the surface
In short: (§1)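 HEK293 cells, with endogenous P-gp knocked down by lentiviral shRNA and puromycin selection, were transiently transfected with hexa-His human P-gp mutants. Cells were loaded with 0.53 μM rh123 (final) in DMEM pH 7.8 for 30 min at 37°C, chilled and washed, then effluxed into 37°C DMEM pH 7.4. Flow cytometry ran 5 min at 37°C (488/534 nm). Exponential-fit k was normalized to MRK16 surface staining. n≥3.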

human P-gp Q773R = human P-gp Q773R (Homo sapiens, UniProt P08183, Q773R); experiment: Continuous monitoring of rh123 zero trans efflux, Q773R mutant; assay type: cell-based; details: mean ± S.D.
In short: as §1

human P-gp Q132R [2] = target: T1, human P-gp Q132R (Homo sapiens, UniProt P08183, Q132R); experiment: Continuous monitoring of rh123 zero trans efflux, Q132R mutant; assay type: cell-based; details: mean ± S.D.
In short: as §1

human P-gp Q132R [3] = target: T1, human P-gp Q132R; experiment: Inhibition of rh123 efflux, Q132R mutant; assay type: cell-based; details: for fold difference in IC50 values for wild-type protein and the Q132R mutant: Q132R mutant vs wild-type
human P-gp Q132R/Y950F = human P-gp Q132R/Y950F (Homo sapiens, UniProt P08183, Q132R/Y950F); experiment: Inhibition of rh123 efflux, Q132R/Y950F mutant; assay type: cell-based
human P-gp Q132R/Y953F = human P-gp Q132R/Y953F (Homo sapiens, UniProt P08183, Q132R/Y953F); experiment: Inhibition of rh123 efflux, Q132R/Y953F mutant; assay type: cell-based; details: for fold higher IC50 value than the Q132R mutation: Q132R/Y953F mutant vs Q132R
human P-gp Y950F/Y953F = human P-gp Y950F/Y953F (Homo sapiens, UniProt P08183, Y950F/Y953F); experiment: Inhibition of rh123 efflux, Y950F/Y953F double mutant; assay type: cell-based
[4] = system: human P-gp Q132R/Y950F/Y953F; experiment: Inhibition of rh123 efflux, Q132R/Y950F/Y953F triple mutant; assay type: cell-based; details: in the Q132R background
human P-gp wild-type = human P-gp wild-type (Homo sapiens, UniProt P08183); assay type: cell-based
human P-gp Y953F = human P-gp Y953F (Homo sapiens, UniProt P08183, Y953F); experiment: Inhibition of rh123 efflux, Y953F mutant; assay type: cell-based
human P-gp Y950F = human P-gp Y950F (Homo sapiens, UniProt P08183, Y950F); experiment: Inhibition of rh123 efflux, Y950F mutant; assay type: cell-based
[5] = ref Ecker et al., 1999; cited from earlier work
[6] = pKa and protonated fraction of propafenone analogs; assay type: physicochemical; details: at intracellular pH, estimated from pKa

Sequence of human P-gp Q132R/Y953F (P08183 whole entry Q132R/Y953F): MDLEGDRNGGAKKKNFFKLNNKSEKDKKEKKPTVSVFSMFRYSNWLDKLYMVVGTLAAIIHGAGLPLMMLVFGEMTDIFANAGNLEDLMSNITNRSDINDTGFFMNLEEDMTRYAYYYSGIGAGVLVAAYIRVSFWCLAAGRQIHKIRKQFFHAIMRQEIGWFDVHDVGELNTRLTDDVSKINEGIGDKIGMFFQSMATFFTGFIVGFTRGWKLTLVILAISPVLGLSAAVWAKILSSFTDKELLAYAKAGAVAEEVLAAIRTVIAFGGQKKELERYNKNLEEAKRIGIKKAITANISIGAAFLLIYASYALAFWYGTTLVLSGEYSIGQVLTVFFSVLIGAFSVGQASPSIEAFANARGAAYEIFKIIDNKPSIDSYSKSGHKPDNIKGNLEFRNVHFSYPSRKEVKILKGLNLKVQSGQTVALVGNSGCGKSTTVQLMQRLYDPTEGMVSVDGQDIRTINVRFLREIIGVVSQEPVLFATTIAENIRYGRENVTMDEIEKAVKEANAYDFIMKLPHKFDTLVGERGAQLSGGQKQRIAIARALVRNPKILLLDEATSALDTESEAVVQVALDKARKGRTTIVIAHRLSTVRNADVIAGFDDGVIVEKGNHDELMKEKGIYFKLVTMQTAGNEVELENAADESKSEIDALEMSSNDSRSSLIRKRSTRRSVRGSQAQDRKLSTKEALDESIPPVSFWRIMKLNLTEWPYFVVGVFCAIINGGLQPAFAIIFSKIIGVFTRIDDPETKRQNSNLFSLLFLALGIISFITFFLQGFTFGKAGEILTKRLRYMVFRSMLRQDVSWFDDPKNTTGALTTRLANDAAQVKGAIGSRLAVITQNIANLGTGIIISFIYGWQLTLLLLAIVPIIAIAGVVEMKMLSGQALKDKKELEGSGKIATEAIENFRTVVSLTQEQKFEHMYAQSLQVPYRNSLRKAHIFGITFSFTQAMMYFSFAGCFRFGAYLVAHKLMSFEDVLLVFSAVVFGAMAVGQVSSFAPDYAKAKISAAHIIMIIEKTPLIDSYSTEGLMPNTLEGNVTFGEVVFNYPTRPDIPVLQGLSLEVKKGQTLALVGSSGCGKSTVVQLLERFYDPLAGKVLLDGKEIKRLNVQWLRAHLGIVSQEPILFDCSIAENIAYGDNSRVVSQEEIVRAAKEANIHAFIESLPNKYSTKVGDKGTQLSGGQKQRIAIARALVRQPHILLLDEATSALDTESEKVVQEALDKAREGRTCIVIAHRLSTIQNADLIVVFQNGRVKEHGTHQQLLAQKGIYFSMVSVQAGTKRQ
Sequence of human P-gp wild-type (P08183 whole entry): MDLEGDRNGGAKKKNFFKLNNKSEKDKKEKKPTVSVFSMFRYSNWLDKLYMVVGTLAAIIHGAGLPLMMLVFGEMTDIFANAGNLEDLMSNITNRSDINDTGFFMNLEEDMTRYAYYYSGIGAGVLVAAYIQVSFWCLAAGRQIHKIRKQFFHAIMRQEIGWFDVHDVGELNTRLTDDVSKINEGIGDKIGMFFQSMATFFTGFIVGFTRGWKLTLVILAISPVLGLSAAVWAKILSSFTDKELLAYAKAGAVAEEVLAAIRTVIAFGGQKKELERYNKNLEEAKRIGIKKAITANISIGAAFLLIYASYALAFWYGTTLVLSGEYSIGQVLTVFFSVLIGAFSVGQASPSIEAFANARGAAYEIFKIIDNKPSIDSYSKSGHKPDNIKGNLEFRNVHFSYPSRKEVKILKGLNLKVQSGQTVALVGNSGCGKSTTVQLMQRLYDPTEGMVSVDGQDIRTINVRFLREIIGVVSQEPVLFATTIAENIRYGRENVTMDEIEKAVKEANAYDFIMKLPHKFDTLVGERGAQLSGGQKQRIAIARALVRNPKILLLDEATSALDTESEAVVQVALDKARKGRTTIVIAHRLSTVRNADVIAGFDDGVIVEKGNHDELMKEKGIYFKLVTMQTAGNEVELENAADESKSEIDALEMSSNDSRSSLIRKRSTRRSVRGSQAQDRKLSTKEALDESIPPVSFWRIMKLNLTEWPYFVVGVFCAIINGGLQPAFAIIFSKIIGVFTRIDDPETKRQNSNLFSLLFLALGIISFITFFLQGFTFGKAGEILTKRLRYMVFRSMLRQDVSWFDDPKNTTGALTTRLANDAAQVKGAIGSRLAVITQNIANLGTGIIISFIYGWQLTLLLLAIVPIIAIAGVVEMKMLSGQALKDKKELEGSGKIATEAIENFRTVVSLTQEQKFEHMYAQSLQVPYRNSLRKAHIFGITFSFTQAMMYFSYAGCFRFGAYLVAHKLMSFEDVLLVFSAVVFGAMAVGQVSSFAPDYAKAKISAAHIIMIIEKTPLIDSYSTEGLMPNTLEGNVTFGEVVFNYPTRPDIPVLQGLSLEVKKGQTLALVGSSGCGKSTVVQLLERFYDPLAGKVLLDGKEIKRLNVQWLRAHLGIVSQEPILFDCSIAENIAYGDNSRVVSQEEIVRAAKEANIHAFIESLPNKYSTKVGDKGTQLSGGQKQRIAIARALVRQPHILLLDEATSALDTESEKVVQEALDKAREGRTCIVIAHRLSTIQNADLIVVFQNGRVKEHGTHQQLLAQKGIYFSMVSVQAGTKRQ
Sequence of human P-gp Y953F (P08183 whole entry Y953F): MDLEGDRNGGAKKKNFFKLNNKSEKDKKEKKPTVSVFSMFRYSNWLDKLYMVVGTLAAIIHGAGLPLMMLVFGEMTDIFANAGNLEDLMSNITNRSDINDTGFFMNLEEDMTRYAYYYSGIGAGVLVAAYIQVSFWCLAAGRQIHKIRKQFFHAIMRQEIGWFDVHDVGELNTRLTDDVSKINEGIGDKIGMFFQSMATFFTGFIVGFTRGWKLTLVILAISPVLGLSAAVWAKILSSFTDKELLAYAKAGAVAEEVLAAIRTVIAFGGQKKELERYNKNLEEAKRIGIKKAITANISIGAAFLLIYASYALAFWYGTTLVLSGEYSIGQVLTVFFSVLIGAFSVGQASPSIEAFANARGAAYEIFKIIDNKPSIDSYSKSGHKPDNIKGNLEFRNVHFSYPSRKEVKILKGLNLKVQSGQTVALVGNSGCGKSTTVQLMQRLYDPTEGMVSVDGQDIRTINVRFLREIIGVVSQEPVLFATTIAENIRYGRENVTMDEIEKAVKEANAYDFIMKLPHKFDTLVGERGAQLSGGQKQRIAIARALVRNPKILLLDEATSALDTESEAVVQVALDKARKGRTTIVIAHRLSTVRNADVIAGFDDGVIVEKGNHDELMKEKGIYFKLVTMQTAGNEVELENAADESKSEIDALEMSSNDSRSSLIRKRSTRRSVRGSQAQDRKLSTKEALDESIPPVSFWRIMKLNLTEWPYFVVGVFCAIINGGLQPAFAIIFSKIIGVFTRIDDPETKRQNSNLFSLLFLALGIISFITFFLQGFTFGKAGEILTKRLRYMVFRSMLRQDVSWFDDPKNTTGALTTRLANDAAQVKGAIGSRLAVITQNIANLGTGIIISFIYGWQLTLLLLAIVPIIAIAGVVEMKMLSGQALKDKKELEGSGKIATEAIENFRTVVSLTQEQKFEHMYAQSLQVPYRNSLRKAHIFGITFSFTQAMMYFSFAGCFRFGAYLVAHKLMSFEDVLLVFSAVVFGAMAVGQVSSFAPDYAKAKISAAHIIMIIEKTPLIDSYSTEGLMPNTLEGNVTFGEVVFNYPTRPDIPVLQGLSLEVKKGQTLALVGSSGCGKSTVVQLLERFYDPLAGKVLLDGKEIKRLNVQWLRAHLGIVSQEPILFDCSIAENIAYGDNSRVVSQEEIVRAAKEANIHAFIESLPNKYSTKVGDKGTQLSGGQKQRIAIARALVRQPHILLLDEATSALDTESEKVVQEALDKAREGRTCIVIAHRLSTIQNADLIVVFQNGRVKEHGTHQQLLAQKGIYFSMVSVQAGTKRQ
T1 sequence (P08183 whole entry Q132R): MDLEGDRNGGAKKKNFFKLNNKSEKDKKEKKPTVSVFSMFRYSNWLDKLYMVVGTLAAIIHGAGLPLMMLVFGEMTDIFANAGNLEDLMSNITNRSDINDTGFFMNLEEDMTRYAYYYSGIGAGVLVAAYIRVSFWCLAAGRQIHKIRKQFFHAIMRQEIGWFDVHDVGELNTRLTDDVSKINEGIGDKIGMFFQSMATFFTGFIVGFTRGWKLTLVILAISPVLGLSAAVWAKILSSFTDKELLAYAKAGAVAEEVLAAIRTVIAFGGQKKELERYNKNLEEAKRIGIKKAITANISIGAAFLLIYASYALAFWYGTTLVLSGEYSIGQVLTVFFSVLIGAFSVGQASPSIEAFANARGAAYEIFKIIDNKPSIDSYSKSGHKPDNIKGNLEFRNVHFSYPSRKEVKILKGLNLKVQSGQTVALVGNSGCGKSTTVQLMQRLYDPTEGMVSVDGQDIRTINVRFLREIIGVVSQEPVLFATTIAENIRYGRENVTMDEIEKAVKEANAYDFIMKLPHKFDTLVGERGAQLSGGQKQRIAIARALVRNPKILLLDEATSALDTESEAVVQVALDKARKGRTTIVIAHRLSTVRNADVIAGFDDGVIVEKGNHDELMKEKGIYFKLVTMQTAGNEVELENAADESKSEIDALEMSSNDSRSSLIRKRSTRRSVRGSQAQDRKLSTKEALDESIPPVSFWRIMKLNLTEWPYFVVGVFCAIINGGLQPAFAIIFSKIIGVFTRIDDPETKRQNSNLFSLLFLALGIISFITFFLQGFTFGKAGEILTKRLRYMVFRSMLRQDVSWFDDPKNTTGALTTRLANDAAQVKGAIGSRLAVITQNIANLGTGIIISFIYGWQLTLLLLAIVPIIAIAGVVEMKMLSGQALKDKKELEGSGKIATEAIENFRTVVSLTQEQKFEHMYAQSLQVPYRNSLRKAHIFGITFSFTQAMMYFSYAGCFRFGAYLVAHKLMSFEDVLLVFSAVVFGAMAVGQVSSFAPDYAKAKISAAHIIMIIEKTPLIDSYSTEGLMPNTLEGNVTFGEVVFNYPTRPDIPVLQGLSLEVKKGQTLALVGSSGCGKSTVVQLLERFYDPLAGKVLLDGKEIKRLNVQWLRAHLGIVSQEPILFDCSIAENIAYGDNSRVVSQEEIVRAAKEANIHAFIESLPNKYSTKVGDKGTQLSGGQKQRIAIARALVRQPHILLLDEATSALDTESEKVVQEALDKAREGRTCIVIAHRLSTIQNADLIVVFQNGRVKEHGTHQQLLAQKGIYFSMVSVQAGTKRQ

| IC50 (human P-gp Q132R [3]) [nM] | fold higher IC50 value than the Q132R mutation (human P-gp Q132R/Y953F) [fold] | IC50 (human P-gp Y950F/Y953F) [µM] | fold change in IC50 [4] [fold] | IC50 (human P-gp wild-type) [nM] | IC50 (human P-gp Y953F) [nM] | IC50 (human P-gp Y950F) [nM] | fold difference in IC50 values for wild-type protein and the Q132R mutant (human P-gp Q132R [3]) | percentage of protonated (charged) species [6] | Compound | pKa [5] | also measured |
| --- | --- | --- | --- | --- | --- | --- | --- | --- | --- | --- | --- |
| – | – | – | – | – | – | – | – | – | COC(=O)c1ccccc1-c1c2ccc(=N)cc-2oc2cc(N)ccc12 [rh123, rhodamine123] | – | rh123 efflux [1]: no rh123 efflux was detectable; rh123 efflux (fractional transport rate) (human P-gp Q773R): 37% ± 8%; rh123 efflux (fractional transport rate) (human P-gp Q132R [2]): 75% ± 11% |
| 1070 ± 282 | 3.0 | 17.8 | 4.9 | 2240 ± 391 | 15900 | 2980 ± 79 | – | – | CCCN(CC(O)COc1ccccc1C(=O)CCc1ccccc1)C(=O)c1ccccc1 (stereo not drawn) [GPV366, N-(2-hydroxy-3-(2-(3-phenylpropanoyl)phenoxy)propyl)-N-propylbenzamide] | – | IC50 (human P-gp Q132R/Y950F): 966 ± 259 nM; IC50 (human P-gp Q132R/Y953F): 3.26 ± 0.965 µM; fold change in IC50 relative to wild-type (human P-gp Y950F/Y953F; Y950F/Y953F mutant vs wild-type): 8 fold; fold change in IC50 relative to wild-type (human P-gp Y953F; Y953F mutant vs wild-type): 7.1 fold |
| 521 ± 183 | 2.1 | 0.63 ± 0.087 | 2.7 | 85 ± 22 | 287 ± 109 | 238 ± 84 | at least 3 fold | 60–70% | O=C(CCc1ccccc1)c1ccccc1OCC(O)CN1CCN(c2ccc(F)cc2)CC1 (stereo not drawn) [GPV031, 1-(2-(3-(4-(4-fluorophenyl)piperazin-1-yl)-2-hydroxypropoxy)phenyl)-3-phenylpropan-1-one] | 7.3 | – |
| – | 1.5 | – | 2.3 | – | – | – | at least 3 fold | > 90% | O=C(CCc1ccccc1)c1ccccc1OCC(O)CN1CCCCC1 (stereo not drawn) [GPV005] | 8.4 | IC50 (human P-gp Q132R [3]; read-out: IC50 for inhibition of rh123 efflux, Q132R mutant, HEK293 cells, mean ± S.D.): 1410 ± 215 nM; IC50 (human P-gp wild-type; read-out: IC50 for inhibition of rh123 efflux, wild-type P-gp, HEK293 cells, 37°C, mean ± S.D.): 518 ± 141 nM; IC50 (human P-gp Y953F; read-out: IC50 for inhibition of rh123 efflux, Y953F mutant, HEK293 cells, mean ± S.D.): 1210 ± 362 nM; IC50 (human P-gp Y950F; read-out: IC50 for inhibition of rh123 efflux, Y950F mutant, HEK293 cells, mean ± S.D.): 1350 ± 229 nM |
